Legend:
[1] = Neurotoxicity in ip dosed mouse assessed as impaired motor coordination administered 30 mins prior to test by chimney test; format: toxicity, organism-based; conditions: in vivo
Method in brief: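 Mice, Chimney test. TD50 is the dose that produces minimal neurological toxicity (impaired motor coordination) in 50% of animals, estimated from testing at several doses.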

Mus musculus [2] = assay: Anticonvulsant activity in mouse assessed as protection against picrotoxin-induced seizure at 1.5 mmol/kg, ip administered 30 min prior to picrotoxin-challenge measured after 60 mins relative to control; format: functional
Mus musculus [3] = assay: Anticonvulsant activity in mouse assessed as protection against pentylenetetrazol-induced seizure at 1.5 mmol/kg, ip administered 30 min prior to pentylenetetrazol-challenge measured after 60 mins relative to control; format: functional
Mus musculus [4] = assay: Anticonvulsant activity in mouse assessed as protection against maximal electroshock-induced seizure at 1.5 mmol/kg, ip administered 30 min prior to maximal electroshock-challenge measured after 60 mins relative to control; format: functional
Mus musculus [5] = assay: Anticonvulsant activity in ip dosed mouse assessed as protection against pentylenetetrazol-induced seizure administered 30 min prior to pentylenetetrazol-challenge measured after 60 mins; format: functional
Method in brief: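 Mice received several doses for quantification. ED50 taken as the dose protecting 50% of mice against pentylenetetrazol-induced seizures.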

Mus musculus [6] = assay: Anticonvulsant activity in mouse assessed as protection against strychnine-induced seizure at 1.5 mmol/kg, ip administered 30 min prior to strychnine-challenge measured after 60 mins relative to control; format: functional
[7] = Toxicity in ip dose mouse assessed as mortality; format: organism-based; conditions: in vivo
Method in brief: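 In mice, LD50 is the dose causing 50% mortality. ED50 is the dose protecting 50% of mice against pentylenetetrazole-induced seizures. Therapeutic index = LD50/ED50.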

Molecule `CCCC(CCC)C(=O)[O-].[Na+]` [VALPROATE SODIUM] has a TD50 at 0.5 h [1] of 2700 µmol/kg, an Activity (Mus musculus [2]) of 100% and an Activity (Mus musculus [3]) of 100%. For the same molecule, the Activity (Mus musculus [4]) was 100%, the ED50 (Mus musculus [5]) was 1500 µmol/kg and the Activity (Mus musculus [6]) was 100%. The LD50 [7] was 3000 µmol/kg.

Source: ChEMBL document CHEMBL1955778, “Design and synthesis of novel 7-aminoquinazoline derivatives: antitumor and anticonvulsant activities” (Bioorg Med Chem Lett, 2012)
